Data taken from ChEMBL document CHEMBL4316643, “Sesquiterpenes from an Eastern African Medicinal Mushroom Belonging to the Genus Sanghuangporus” (J Nat Prod, 2019).
In brackets after ≈: the same amount, converted by molar mass. Activity calls are given as the source filed them. The calls are words filed in the database; no cut-off is given here.

Key:
[1] = system: Bacillus subtilis; test: Antimicrobial activity against Bacillus subtilis DSM 10 by serial dilution assay; assay type: functional
[2] = system: Micrococcus luteus; test: Antimicrobial activity against Micrococcus luteus DSM 1790 by serial dilution assay; assay type: functional
[3] = system: Mycolicibacterium smegmatis; test: Antimicrobial activity against Mycobacterium smegmatis DSM 43524 by serial dilution assay; assay type: functional
[4] = system: Staphylococcus aureus; test: Antimicrobial activity against Staphylococcus aureus DSM 346 by serial dilution assay; assay type: functional
[5] = system: Mucor hiemalis; test: Antimicrobial activity against Mucor hiemalis DSM 2656 by serial dilution assay; assay type: functional
Summary of the method: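 Serial dilution MIC assay in 96-well plates using YM medium for the filamentous fungus; starting concentration 300 μg/mL.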

[6] = system: KB 3-1; test: Cytotoxicity in human KB 3.1 cells; assay type: functional, cell-based
Summary of the method: (§1)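 In vitro cytotoxicity against mouse fibroblast L929 and HeLa-derived KB-3.1 cells; serial dilutions from a starting concentration of 37 μg/mL; IC50 determined.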

[7] = system: L929; test: Cytotoxicity in mouse L929 cells; assay type: functional, cell-based; summary of the method: as §1
[8] = Homo sapiens, KB 3-1, read-out: IC50
[9] = Mus musculus, L929, read-out: IC50

| Compound | MIC [1] | MIC [2] | MIC [3] | MIC [4] | MIC [5] | IC50 [6, 8] [µM] | IC50 [7, 9] [µM] | IC50 ([7]; l929) | IC50 ([6]; kb 3-1) |
| --- | --- | --- | --- | --- | --- | --- | --- | --- | --- |
| C=C([C@H]1CC=C(C)CC1)[C@H](O)[C@@H](O)/C=C(\C)C(=O)O | inactive | inactive | inactive | 100 µg/mL (≈ 375 µM) | 100 µg/mL (≈ 375 µM) | 173 | – | – | – |
| C=C1CCC[C@@](C)(CO)[C@@H]1CCc1ccoc1 | 75 µg/mL (≈ 320 µM) | – | – | – | – | 27.8 | 59.8 | – | – |
| C/C(=C\c1csc(C)n1)[C@@H]1C[C@@H]2O[C@]2(C)CCC[C@H](C)[C@H](O)[C@@H](C)C(=O)C(C)(C)[C@@H](O)CC(=O)O1 [PATUPILONE] | – | – | – | – | – | 6.5e-05 | 0.00275 | – | – |
| CC1=CC[C@H]([C@@](C)(O)[C@@H](O)[C@@H](O)/C=C(\C)C(=O)O)CC1 | inactive | inactive | inactive | inactive | inactive | – | – | – | – |
| C=C1CCC[C@@](C)(C(=O)O)[C@@H]1CCc1ccoc1 | 75 µg/mL (≈ 302 µM) | inactive | inactive | inactive | 50 µg/mL (≈ 201 µM) | 141 | – | Not Active | – |
| NYSTATIN | – | – | – | – | 16.7 µg/mL | – | – | – | – |
| CN(C)[C@@H]1C(O)=C(C(N)=O)C(=O)[C@@]2(O)C(O)=C3C(=O)c4c(O)cccc4[C@@](C)(O)[C@H]3[C@H](O)[C@@H]12 [OXYTETRACYCLINE] | – | 0.4 µg/mL (≈ 0.869 µM) | – | 0.4 µg/mL (≈ 0.869 µM) | – | – | – | – | – |
| O=C(O)c1cn(C2CC2)c2cc(N3CCNCC3)c(F)cc2c1=O [CIPROFLOXACIN] | 3.1 µg/mL (≈ 9.36 µM) | – | – | – | – | – | – | – | – |
| CC1=CC[C@H]([C@@](C)(O)[C@@H](O)C/C=C(\C)C(=O)O)CC1 | inactive | inactive | inactive | inactive | 50 µg/mL (≈ 186 µM) | – | – | – | – |
| C=C1CCC[C@@](C)(CO)[C@@H]1CC/C(=C/CO)CO | inactive | inactive | inactive | inactive | 50 µg/mL (≈ 197 µM) | – | – | Not Active | Not Active |
| C=C1CCCC(C)(C)[C@@H]1CC/C(=C/CO)CO | 100 µg/mL (≈ 420 µM) | 100 µg/mL (≈ 420 µM) | inactive | 100 µg/mL (≈ 420 µM) | 25 µg/mL (≈ 105 µM) | 79.8 | 118 | – | – |
| O=C(O)/C=C/c1ccc(O)cc1 [COUMARIC ACID] | inactive | inactive | inactive | inactive | 50 µg/mL (≈ 305 µM) | – | – | Not Active | Not Active |
| NC[C@H]1O[C@H](O[C@H]2[C@H](O)[C@@H](O[C@H]3O[C@H](CO)[C@@H](O)[C@H](N)[C@H]3O)[C@H](N)C[C@@H]2N)[C@H](O)[C@@H](O)[C@@H]1O [KANAMYCIN] | – | – | 0.4 µg/mL (≈ 0.826 µM) | – | – | – | – | – | – |
